Test results: ChEMBL document CHEMBL5705892, “MK-2206, an allosteric Akt inhibitor, enhances antitumor efficacy by standard chemotherapeutic agents or molecular targeted drugs in vitro and in vivo” (Mol Cancer Ther, 2010)
The source made the active and inactive calls. No cut-off for these calls is given here.

Tests used:
NCI-H358 [1] = assay: Antiproliferative activity against human NCI-H358 cells assessed as reduction in cell proliferation measured after 72 hrs by celltiter-glo assay; format: functional, cell-based; conditions: NCI-H358, 72 h
Summary of the method: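 Cells in RPMI 1640 with 10% heat-inactivated FBS at 37°C and 5% CO₂ were seeded at 2 to 3 × 10³ per well. […] Growth was read as cellular ATP by CellTiter-Glo.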

A-431 = assay: Synergistic antiproliferative activity against human A-431 cells assessed as combination index at ED75 measured after 72 hrs in presence of erlotinib by celltiter-glo assay; format: functional
Summary of the method: (§1)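 Cells were seeded at 2–3 × 10³ per well in RPMI 1640 with 10% FBS. At 24 h, MK-2206 and the partner drug were added simultaneously at constant concentration ratios spanning each agent's IC₅₀, for 72 h. Growth was read as cellular ATP by CellTiter-Glo. CI was taken from median-effect plots of each agent alone and in combination (Chou–Talalay), at ED₅₀, ED₇₅ and ED₉₀.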

NCI-H292 [2] = assay: Synergistic antiproliferative activity against human NCI-H292 cells assessed as combination index at ED75 measured after 72 hrs in presence of erlotinib by celltiter-glo assay; format: functional
NCI-N87 [3] = assay: Synergistic antiproliferative activity against human NCI-N87 cells assessed as combination index at ED75 measured after 72 hrs in presence of lapatinib by celltiter-glo assay; format: functional
NCI-H358 [4] = assay: Synergistic antiproliferative activity against human NCI-H358 cells assessed as combination index at ED90 measured after 72 hrs in presence of erlotinib by celltiter-glo assay; format: functional
NCI-H23 [5] = assay: Synergistic antiproliferative activity against human NCI-H23 cells assessed as combination index at ED90 measured after 72 hrs in presence of erlotinib by celltiter-glo assay; format: functional
NCI-H23 [6] = assay: Synergistic antiproliferative activity against human NCI-H23 cells assessed as fold change in erlotinib IC50 at 1 umol/L measured after 72 hrs in presence of erlotinib by celltiter-glo assay relative to erlotinib alone; format: functional; conditions: dose 1 µmol/L
NCI-H292 [7] = assay: Induction of apoptosis in human NCI-H292 cells assessed as increase in caspase-3/7 activity measured after 48 hrs in presence of erlotinib by caspase-glo 3/7 assay; format: functional, cell-based; conditions: dose <= 3.0 µmol/L
Summary of the method: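 Caspase-3/7 activity was measured by Caspase-Glo 3/7 and expressed as fold over DMSO vehicle control. The experiment was done twice.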

[8] = target: RAC-alpha serine/threonine-protein kinase (Homo sapiens) (UniProt P31749); assay: Inhibition of AKT in human HCC827 cells assessed as reduction in AKT phosphorylation at S473 residue at 5 umol/L measured after 5 hrs by Western blot analysis; format: cell-based; conditions: dose 5.0 µmol/L
Chain of RAC-alpha serine/threonine-protein kinase (Homo sapiens) (P31749 whole entry): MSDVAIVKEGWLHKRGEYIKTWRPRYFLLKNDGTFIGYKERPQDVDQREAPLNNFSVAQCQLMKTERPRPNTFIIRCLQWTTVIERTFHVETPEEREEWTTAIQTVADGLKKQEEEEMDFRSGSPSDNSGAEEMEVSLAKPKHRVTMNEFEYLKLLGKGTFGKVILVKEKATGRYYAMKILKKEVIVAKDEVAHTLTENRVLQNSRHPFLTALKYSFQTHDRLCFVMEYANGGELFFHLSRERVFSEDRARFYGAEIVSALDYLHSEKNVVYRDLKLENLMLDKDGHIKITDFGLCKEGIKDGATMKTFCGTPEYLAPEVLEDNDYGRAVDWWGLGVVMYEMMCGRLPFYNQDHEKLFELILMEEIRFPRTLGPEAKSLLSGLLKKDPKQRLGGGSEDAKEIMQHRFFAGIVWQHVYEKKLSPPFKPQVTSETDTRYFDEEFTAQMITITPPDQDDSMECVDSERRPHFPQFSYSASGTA

[9] = In vivo inhibition of ERK phosphorylation at T202/Y204 residues in human NCI-H292 cells xenografted mouse at 120 mg/kg, po administered as single dose 2 hrs post-erlotinib treatment measured after 12 hrs by Western blot analysis relative to control; format: functional
SK-OV-3 = assay: Synergistic antiproliferative activity against human SK-OV-3 cells assessed as combination index at ED50 treated 24 hrs prior to lapatinib and measured after 72 hrs by celltiter-glo assay; format: functional; conditions: time 96 hrs
HCC1954 = assay: Synergistic antiproliferative activity against human HCC1954 cells assessed as combination index at ED50 measured after 96 hrs in presence of lapatinib by celltiter-glo assay; format: functional
NCI-N87 [10] = assay: Synergistic antiproliferative activity against human NCI-N87 cells assessed as combination index at ED75 measured after 96 hrs in presence of lapatinib by celltiter-glo assay; format: functional
[11] = Effect on total S6 protein expression in human HCC70 cells at 1 umol/L measured after 3 to 24 hrs in presence of lapatinib by Western blot analysis; format: toxicity, cell-based; conditions: hcc70, 1 µM, time 3-24 hrs, dose 1 µmol/L
Summary of the method: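 HCC70 cells at ~70% confluence were exposed to 1 µmol/L MK-2206, 10 µmol/L lapatinib, or both for 0, 3, 6, 12 or 24 h. Cells were lysed in Tris-HCl pH 7.5/NaCl/1% Triton X-100 with protease and phosphatase inhibitors. Lysates were run on SDS-PAGE and immunoblotted.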

[12] = Toxicity in human HCC70 cells xenografted CB17/icr SCID mouse assessed as body weight loss at 120 mg/kg, po administered 3 times per week for 3 weeks starting 2 hrs post-lapatinib treatment and measured during compound dosing; format: organism-based; conditions: in vivo, 504 h
Summary of the method: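 HCC70 cells in 50% Matrigel/PBS injected s.c. into flank of female C.B-17/ICR-scid mice; dosing began after 3 wk, groups randomized at mean tumour 0.2 cm³ (n = 5). Lapatinib 100 mg/kg p.o. in distilled water, 5 d/wk for 3 wk; MK-2206 in 30% Captisol p.o. 3×/wk for 3 wk, given 2 h after lapatinib. Body weight and physical signs monitored throughout.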

BT-474 = assay: Synergistic antiproliferative activity against human BT-474 cells assessed as combination index at ED50 measured after 72 hrs in presence of docetaxel by celltiter-glo assay; format: functional
Summary of the method: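 Cells grown in RPMI 1640 with 10% heat-inactivated FBS at 37°C, 5% CO₂. Seeded at 2 to 3 × 10³ per well; drugs added 24 h later. […] Viability read as cellular ATP by CellTiter-Glo. CI calculated by Chou–Talalay from median-effect plots at ED50, ED75 and ED90.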

SK-BR-3 = assay: Synergistic antiproliferative activity against human SK-BR-3 cells assessed as combination index at ED90 measured after 72 hrs in presence of docetaxel by celltiter-glo assay; format: functional
A2780 [13] = assay: Synergistic antiproliferative activity against human A2780 cells assessed as combination index at ED50 measured after 72 hrs in presence of carboplatin by celltiter-glo assay; format: functional; summary of the method: as §1
A2780 [14] = assay: Synergistic antiproliferative activity against human A2780 cells assessed as combination index at ED75 measured after 72 hrs in presence of camptothecin by celltiter-glo assay; format: functional; summary of the method: as §1
A2780 [15] = assay: Synergistic antiproliferative activity against human A2780 cells assessed as combination index at ED75 measured after 72 hrs in presence of 5-FU by celltiter-glo assay; format: functional; summary of the method: as §1
A2780 [16] = assay: Synergistic antiproliferative activity against human A2780 cells assessed as combination index at ED90 measured after 72 hrs in presence of carboplatin by celltiter-glo assay; format: functional; summary of the method: as §1
NCI-H460 [17] = assay: Synergistic antiproliferative activity against human NCI-H460 cells assessed as combination index at ED25 to ED90 measured after 72 hrs in presence of carboplatin by celltiter-glo assay; format: functional
NCI-H661 = assay: Synergistic antiproliferative activity against human NCI-H661 cells assessed as combination index at ED25 to ED90 measured after 72 hrs in presence of carboplatin by celltiter-glo assay; format: functional
UMC-11 [18] = assay: Synergistic antiproliferative activity against human UMC-11 cells assessed as combination index at ED25 to ED90 measured after 72 hrs in presence of gemcitabine by celltiter-glo assay; format: functional
NCI-H460 [19] = assay: Induction of apoptosis in human NCI-H460 cells assessed as fold induction of capsase-3/7 activity measured after 24 to 48 hrs in presence of gemcitabine by caspase-glo 3/7 assay; format: functional; conditions: time 24-48 hrs
UMC-11 [20] = assay: Induction of apoptosis in human UMC-11 cells assessed as fold induction of capsase-3/7 activity measured after 24 to 48 hrs in presence of gemcitabine by caspase-glo 3/7 assay; format: functional; conditions: time 24-48 hrs

SMILES: Cl.NC1(c2ccc(-c3nc4ccn5c(=O)[nH]nc5c4cc3-c3ccccc3)cc2)CCC1
- IC50 (NCI-H358 [1]): 13.5 µM
- CI75 (A-431): 0.21
- CI75 (NCI-H292 [2]): 0.31
- CI75 (NCI-N87 [3]): 0.55
- CI90 (NCI-H358 [4]): 0.08
- CI90 (NCI-H23 [5]): 0.68
- Ratio IC50 (NCI-H23 [6]): 2.4
- Activity (NCI-H292 [7]): Dose-Dependent Effect
- inhibition [8]: Active
- inhibition in vivo at 120 mg/kg [9]: 53.5%
- CI50 (SK-OV-3): 0.18
- CI50 (HCC1954): 0.18
- CI75 (NCI-N87 [10]): 0.18
- Activity [11]: Toxic
- Activity [12]: Non-Toxic
- CI50 (BT-474): 1
- CI90 (SK-BR-3): 0.8
- CI50 (A2780 [13]): 0.49
- CI75 (A2780 [14]): 0.4
- CI75 (A2780 [15]): 0.54
- CI90 (A2780 [16]): 0.38
- CI (NCI-H460 [17]): 0.3
- CI (NCI-H661): 0.37
- CI (UMC-11 [18]): 0.53
- fold change (FC) (NCI-H460 [19]): 1.6
- fold change (FC) (UMC-11 [20]): 1.2
